Measurements: ChEMBL document CHEMBL3108700, “Designing anti-inflammatory drugs from parasitic worms: a synthetic small molecule analogue of the Acanthocheilonema viteae product ES-62 prevents development of collagen-induced arthritis” (J Med Chem, 2013)
Active and inactive are the calls of the source. The rule behind the calls is not given here.

How the values were obtained:
[1] = tested on: Mus musculus; test: Antiinflammatory activity in DBA/1 mouse collagen-induced arthritis model assessed as reduction in number of PMA/ionomycin-stimulated total DLN cells expressing IFNgamma at 50 ug/kg, sc administered 2 days prior to collagen challenge continued till day 21 post collagen challenge by flow cytometric analysis relative to control; assay type: functional, organism-based
In short: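 CIA mice given test agent (1 μg/dose) or PBS subcutaneously on days −2, 0 and 21. Draining lymph node cells (10^6/mL) in complete RPMI were stimulated ± 50 ng/mL PMA plus 500 ng/mL ionomycin, with 10 μg/mL brefeldin A for 5 h at 37 °C. Cells were surface-stained for CD4, CD8 and γδ, fixed and permeabilized, then stained for intracellular IFNγ and IL-17A. Gating used isotype controls. Cell numbers per individual mouse; naive n = 7, treated groups n = 13.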

[2] = target: TLR2/TLR6 (Mus musculus) (UniProt Q9QUN7+Q9EPW9); test: Inhibition of TLR2/6-mediated NFkappaB p65 activation in BLP-stimulated BALB/c mouse BMDM at 5 ug/ml preincubated for 18 hrs followed by BLP challenge measured after 1 hr by TransAM ELISA; assay type: protein-complex assay
In short: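 Bone marrow macrophages (4 × 10^6/well) had their medium changed after 24 h, were pretreated with compounds at 5 μg/mL for 18 h, then stimulated for 1 h with 100 ng/mL LPS, 10 ng/mL BLP or 1 μM CpG. Activated NFκB p65 in nuclear extracts was measured by TransAM ELISA in duplicate.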

[3] = target: T1, Toll-like receptor 4 (Mus musculus) (UniProt Q9QUK6); test: Inhibition of TLR4 in C57BL/6 mouse BMDC assessed as reduction of LPS-induced IL-6 production at 5 ug/mL preincubated for 2 hrs prior to LPS challenge measured after 24 hrs by ELISA
T1 sequence (whole entry): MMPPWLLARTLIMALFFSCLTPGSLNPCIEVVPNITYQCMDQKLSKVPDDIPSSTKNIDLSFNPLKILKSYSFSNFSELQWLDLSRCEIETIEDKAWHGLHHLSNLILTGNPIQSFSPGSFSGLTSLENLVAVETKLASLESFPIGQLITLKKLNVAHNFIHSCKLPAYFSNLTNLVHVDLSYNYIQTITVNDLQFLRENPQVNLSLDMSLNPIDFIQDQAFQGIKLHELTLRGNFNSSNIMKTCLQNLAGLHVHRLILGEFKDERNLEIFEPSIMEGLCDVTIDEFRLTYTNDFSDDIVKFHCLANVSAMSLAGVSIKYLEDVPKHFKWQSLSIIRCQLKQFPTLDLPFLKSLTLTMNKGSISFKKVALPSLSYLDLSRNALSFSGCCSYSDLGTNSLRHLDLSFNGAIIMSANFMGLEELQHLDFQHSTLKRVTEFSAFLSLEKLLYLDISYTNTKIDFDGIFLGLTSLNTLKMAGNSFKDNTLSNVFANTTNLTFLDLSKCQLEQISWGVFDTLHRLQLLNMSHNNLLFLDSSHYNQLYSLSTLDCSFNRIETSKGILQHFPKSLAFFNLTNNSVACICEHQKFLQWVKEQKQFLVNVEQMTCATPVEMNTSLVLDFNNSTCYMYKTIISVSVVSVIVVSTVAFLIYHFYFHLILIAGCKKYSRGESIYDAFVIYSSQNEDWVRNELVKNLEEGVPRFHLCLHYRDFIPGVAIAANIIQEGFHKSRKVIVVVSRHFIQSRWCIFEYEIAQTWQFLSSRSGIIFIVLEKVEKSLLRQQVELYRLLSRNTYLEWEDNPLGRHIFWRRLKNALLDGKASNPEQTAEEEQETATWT
In short: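 C57BL/6 bone marrow DCs were generated in complete RPMI with 10 ng/mL GM-CSF. They were preincubated ± compound at 5 μg/mL for 2 h, then stimulated with LPS for 24 h. TNF-α, IL-6 and IL-23 in conditioned medium were measured by ELISA. Values are means of triplicates ± SEM pooled from 4 experiments.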

[4] = target: T1, Toll-like receptor 4 (Mus musculus); test: Inhibition of TLR4 in ovalbumin pulsed BALB/c mouse BMDC co-cultured with DO-11.10 CD4+ T cells assessed as reduction of LPS-induced IL-17 production at 5 ug/mL after 3 days by ELISA; assay type: cell-based; details: T-cell
In short: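 BALB/c bone marrow DCs ± compound (5 μg/mL) were treated ± S. minnesota LPS and pulsed with OVA peptide (0–300 nM). They were cocultured 3 days with naive CD4+CD62L+ DO.11.10 T cells, and IL-17A was measured by ELISA. Values are mean ± SD of duplicates from two experiments.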

[5] = tested on: Mus musculus; test: Antiinflammatory activity in DBA/1 mouse collagen-induced arthritis model assessed as reduction of disease scores at 50 ug/kg, sc administered 2 days prior to collagen challenge continued till day 21 post collagen challenge; assay type: functional, organism-based
In short: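 Collagen-induced arthritis mice were dosed subcutaneously (1 μg/dose) or given PBS on days −2, 0 and 21. Arthritis was scored clinically and hind paw width measured. Incidence was the % of mice with severity score ≥2 (cumulative) or ≥4 (high score). Results are mean ± SEM. Scores n = 13 per group, pooled from two experiments; paw width n = 7, from a single experiment.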

[6] = tested on: Mus musculus; test: Antiinflammatory activity in DBA/1 mouse collagen-induced arthritis model assessed as reduction in serum level of IL-17 at 50 ug/kg, sc administered 2 days prior to collagen challenge continued till day 21 post collagen challenge by ELISA; assay type: functional, organism-based
In short: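 Serum IL-17 was measured by ELISA in CIA mice dosed subcutaneously (1 μg/dose or PBS) on days −2, 0 and 21. Values are the mean of triplicate analyses per individual mouse (PBS n = 12, treated n = 13).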

inhibition [2]: Active | inhibition [3]: Active | inhibition [4]: Active
SMILES: CN(C)CCS(=O)(=O)Cc1ccc(Br)cc1
Activity [1]: Active | Activity [5]: Active | Activity [6]: inactive
